From ChEMBL document CHEMBL4325909, “Synthesis and evaluation of chalcone analogues containing a 4-oxoquinazolin-2-yl group as potential anti-tumor agents” (Eur J Med Chem, 2019)
pIC50: −log10 of the molar value.

Tests used:
[1] = system: HCT-116; experiment: Cytotoxicity against human HCT116 cells assessed as reduction in cell viability at 20 uM after 72 hrs by MTS assay relative to control; type: functional
Method in brief: (§1)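 Cells grown in DMEM with 10% FBS at 37 °C, 5% CO2, exposed to 20 μM for 72 h. Proliferation read by MTS and inhibition expressed relative to vehicle. ≥50% inhibition counted as active. Triplicate wells, three independent experiments.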

[2] = system: MCF7; experiment: Cytotoxicity against human MCF7 cells assessed as reduction in cell viability at 20 uM after 72 hrs by MTS assay relative to control; type: functional; method in brief: as §1
[3] = system: MCF7; experiment: Cytotoxicity against human MCF7 cells assessed as reduction in cell viability after 72 hrs by MTS assay; type: functional, cell-based; conditions: MCF7, 72 h
Method in brief: (§2)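 Cells kept in DMEM with 10% FBS at 37 °C, 5% CO2. Proliferation read by MTS (CellTiter 96 AQueous One) 72 h after exposure across a concentration range. IC50 is the concentration giving 50% proliferation inhibition. Triplicate wells, three independent experiments, mean ± SD.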

[4] = system: HCT-116; experiment: Cytotoxicity against human HCT116 cells assessed as reduction in cell viability after 72 hrs by MTS assay; type: functional, cell-based; conditions: HCT-116, 72 h; method in brief: as §2
[5] = system: HeLa; experiment: Cytotoxicity against human HeLa cells assessed as reduction in cell viability after 72 hrs by MTS assay; type: functional, cell-based
Method in brief: (§3)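 MTS (CellTiter 96 AQueous One) proliferation read after 72 h of exposure across a concentration range. IC50 is the concentration giving 50% proliferation inhibition. Triplicate determinations in three independent experiments, mean ± SD.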

[6] = system: HT-29; experiment: Cytotoxicity against human HT-29 cells assessed as reduction in cell viability after 72 hrs by MTS assay; type: functional, cell-based; conditions: HT-29, 72 h; method in brief: as §3
[7] = system: MDA-MB-231; experiment: Cytotoxicity against human MDA-MB-231 cells assessed as reduction in cell viability after 72 hrs by MTS assay; type: functional, cell-based; conditions: MDA-MB-231, 72 h; method in brief: as §3
[8] = system: A549; experiment: Cytotoxicity against human A549 cells assessed as reduction in cell viability after 72 hrs by MTS assay; type: functional, cell-based; conditions: A549, 72 h; method in brief: as §3
[9] = system: MCF-10A; experiment: Cytotoxicity against human MCF10A cells assessed as reduction in cell viability after 72 hrs by MTS assay; type: cell-based; method in brief: as §3

| Structure (SMILES) | Activity [1] | Activity [2] | pIC50 [3] | pIC50 [4] | pIC50 [5] | pIC50 [6] | pIC50 [7] | pIC50 [8] | pIC50 [9] |
| --- | --- | --- | --- | --- | --- | --- | --- | --- | --- |
| COc1ccc(/C=C/C(=O)c2nc3ccccc3c(=O)[nH]2)c(OC)c1 | < 50% | < 50% | < 4.70 | < 4.70 |  |  |  |  |  |
| O=C(/C=C/c1nc2ccccc2c(=O)[nH]1)c1ccc(C(F)(F)F)cc1 | < 50% | < 50% | < 4.70 | < 4.70 |  |  |  |  |  |
| COc1cc(C(=O)/C=C/c2nc3ccccc3c(=O)[nH]2)cc(OC)c1OC | >=50% | >=50% | 4.86 | 4.89 |  |  |  |  |  |
| O=C(/C=C/c1ccccn1)c1nc2ccccc2c(=O)[nH]1 | >=50% | >=50% | < 4.70 | < 4.70 |  |  |  |  |  |
| O=C(/C=C/c1cccnc1)c1nc2ccccc2c(=O)[nH]1 | >=50% | >=50% | < 4.70 | < 4.70 |  |  |  |  |  |
| Cc1ccc(C(=O)/C=C/c2nc3ccccc3c(=O)[nH]2)c(C)c1 | >=50% | >=50% | 5.35 | 5.32 | 5.02 | 4.90 | 4.82 | 4.88 | 5.26 |
| COc1cc(OC)c(C(=O)/C=C/c2nc3ccccc3c(=O)[nH]2)c(OC)c1 | >=50% | >=50% | 5.30 | 5.25 |  |  |  |  |  |
| O=C(/C=C/c1cccs1)c1nc2ccccc2c(=O)[nH]1 | >=50% | >=50% | < 4.70 | < 4.70 |  |  |  |  |  |
| Cc1ccc(/C=C/C(=O)c2nc3ccccc3c(=O)[nH]2)cc1 | >=50% | < 50% | < 4.70 | < 4.70 |  |  |  |  |  |
| COc1cc(/C=C/C(=O)c2nc3ccccc3c(=O)[nH]2)cc(OC)c1 | >=50% | >=50% | 4.78 | 4.80 |  |  |  |  |  |
| O=C(/C=C/c1nc2ccccc2c(=O)[nH]1)c1ccc(Cl)cc1 | >=50% | >=50% | 5.22 | 5.21 |  |  |  |  |  |
| COc1cccc(/C=C/C(=O)c2nc3ccccc3c(=O)[nH]2)c1 | >=50% | >=50% | 4.81 | 4.83 |  |  |  |  |  |
| COc1cc(C(=O)/C=C/c2nc3ccccc3c(=O)[nH]2)ccc1O | >=50% | >=50% | 5.22 | 5.34 |  |  |  |  |  |
| O=C(/C=C/c1ccc(Br)cc1)c1nc2ccccc2c(=O)[nH]1 | >=50% | >=50% | < 4.70 | < 4.70 |  |  |  |  |  |
| N#Cc1ccc(/C=C/C(=O)c2nc3ccccc3c(=O)[nH]2)cc1 | >=50% | >=50% | < 4.70 | 4.70 |  |  |  |  |  |
| O=C(/C=C/c1ccco1)c1nc2ccccc2c(=O)[nH]1 | >=50% | >=50% | < 4.70 | < 4.70 |  |  |  |  |  |
| O=c1[nH]cc(F)c(=O)[nH]1 [FLUOROURACIL] |  |  |  |  | < 4.70 | 5.00 | < 4.70 | 4.83 | < 4.70 |
| COc1ccc(/C=C/C(=O)c2nc3ccccc3c(=O)[nH]2)cc1 | < 50% | < 50% | < 4.70 | < 4.70 |  |  |  |  |  |

| Structure (SMILES) | Activity [1] | Activity [2] | pIC50 [3] | pIC50 [4] | pIC50 [5] | pIC50 [6] | pIC50 [7] | pIC50 [8] | pIC50 [9] |
| --- | --- | --- | --- | --- | --- | --- | --- | --- | --- |
| COc1ccccc1C(=O)/C=C/c1nc2ccccc2c(=O)[nH]1 | >=50% | >=50% | 5.37 | 5.41 | 4.87 | 5.17 | 4.81 | 4.86 | 5.28 |
| O=C(/C=C/c1ccc(F)cc1)c1nc2ccccc2c(=O)[nH]1 | >=50% | >=50% | < 4.70 | 4.82 |  |  |  |  |  |
| Cc1ccccc1C(=O)/C=C/c1nc2ccccc2c(=O)[nH]1 | >=50% | >=50% | 5.38 | 5.38 | 4.98 | 5.19 | 4.98 | 4.87 | 5.21 |
| Nc1ccc(C(=O)/C=C/c2nc3ccccc3c(=O)[nH]2)cc1 | < 50% | < 50% | < 4.70 | < 4.70 |  |  |  |  |  |
| COc1ccccc1/C=C/C(=O)c1nc2ccccc2c(=O)[nH]1 | < 50% | >=50% | < 4.70 | < 4.70 |  |  |  |  |  |
| O=C(/C=C/c1nc2ccccc2c(=O)[nH]1)c1ccc(F)cc1 | < 50% | < 50% | < 4.70 | < 4.70 |  |  |  |  |  |
| COc1cc(/C=C/C(=O)c2nc3ccccc3c(=O)[nH]2)cc(OC)c1OC | >=50% | < 50% | < 4.70 | < 4.70 |  |  |  |  |  |
| COc1ccc(/C=C/C(=O)c2nc3ccccc3c(=O)[nH]2)cc1OC | < 50% | < 50% | < 4.70 | < 4.70 |  |  |  |  |  |
| COc1cccc(C(=O)/C=C/c2nc3ccccc3c(=O)[nH]2)c1 | >=50% | >=50% | 4.89 | 4.92 |  |  |  |  |  |
| O=C(/C=C/c1nc2ccccc2c(=O)[nH]1)c1ccccc1 | >=50% | >=50% | 5.39 | 5.26 |  |  |  |  |  |
| O=C(/C=C/c1ccc([N+](=O)[O-])cc1)c1nc2ccccc2c(=O)[nH]1 | >=50% | >=50% | < 4.70 | 4.88 |  |  |  |  |  |
| O=C(/C=C/c1nc2ccccc2c(=O)[nH]1)c1ccc(O)cc1 | >=50% | >=50% | 5.31 | 5.39 | 5.03 | 4.97 | 4.78 | 4.82 | 5.21 |
| Cc1ccc(C(=O)/C=C/c2nc3ccccc3c(=O)[nH]2)cc1 | >=50% | >=50% | 5.03 | 5.24 |  |  |  |  |  |
| O=C(/C=C/c1ccc(Cl)cc1)c1nc2ccccc2c(=O)[nH]1 | >=50% | >=50% | < 4.70 | 4.81 |  |  |  |  |  |
| COc1ccc(C(=O)/C=C/c2nc3ccccc3c(=O)[nH]2)cc1 | >=50% | >=50% | 4.99 | 5.00 |  |  |  |  |  |
| O=C(/C=C/c1ccncc1)c1nc2ccccc2c(=O)[nH]1 | >=50% | < 50% | < 4.70 | < 4.70 |  |  |  |  |  |
| O=C(/C=C/c1nc2ccccc2c(=O)[nH]1)c1ccc(Cl)c(Cl)c1 | >=50% | >=50% | 5.09 | 4.77 |  |  |  |  |  |
| O=C(/C=C/c1ccccc1)c1nc2ccccc2c(=O)[nH]1 | < 50% | >=50% | < 4.70 | < 4.70 |  |  |  |  |  |
